Screens as filed in PubChem BioAssay.
CRFBP-R2 agonist: agonists of human CRF-binding protein/CRF-R2 receptor complex. AID 588473. activation, % at 13.2 µM. HEK293 CRF-R2/CRF-BP, calcium dye fluorescence (FLIPR); percent of saturating CRF peptide response. 350,000 tested, 0.46% active;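 active = activation of at least 50%, plus an integration ratio under a set limit after plate pattern correction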;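 also: plate controls were neutral control wells without compound for no effect and CRF at EC100 for full effect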
CRFBP-R2 block: CRF-BP/CRF-R2 complex antagonism. HEK293 CRF-R2/CRF-BP, CRF-induced calcium fluorescence. inhibition, % at 11.8 µM. AID 588475. 350,000 tested, 0.59% active;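 active = inhibition of the ligand-induced calcium signal above about 50% at the single tested concentration, limit read from the data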
TRPML3 ag: human mucolipin-3 channel agonism. Q8TDD5. HEK293 TRPML3-YFP, Fluo-8 calcium fluorescence; 100% = the carbachol control signal. activation, % at 3 µM. 220,000 tested, 0.29% active;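 active = activation above its plate's cutoff, the mean activation of the plate's test wells plus 3 SD, cut at about 12% in these data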;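 also: 0% = DMSO only wells and 100% = carbachol wells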
Target sequence (Q8TDD5 whole entry, looked up): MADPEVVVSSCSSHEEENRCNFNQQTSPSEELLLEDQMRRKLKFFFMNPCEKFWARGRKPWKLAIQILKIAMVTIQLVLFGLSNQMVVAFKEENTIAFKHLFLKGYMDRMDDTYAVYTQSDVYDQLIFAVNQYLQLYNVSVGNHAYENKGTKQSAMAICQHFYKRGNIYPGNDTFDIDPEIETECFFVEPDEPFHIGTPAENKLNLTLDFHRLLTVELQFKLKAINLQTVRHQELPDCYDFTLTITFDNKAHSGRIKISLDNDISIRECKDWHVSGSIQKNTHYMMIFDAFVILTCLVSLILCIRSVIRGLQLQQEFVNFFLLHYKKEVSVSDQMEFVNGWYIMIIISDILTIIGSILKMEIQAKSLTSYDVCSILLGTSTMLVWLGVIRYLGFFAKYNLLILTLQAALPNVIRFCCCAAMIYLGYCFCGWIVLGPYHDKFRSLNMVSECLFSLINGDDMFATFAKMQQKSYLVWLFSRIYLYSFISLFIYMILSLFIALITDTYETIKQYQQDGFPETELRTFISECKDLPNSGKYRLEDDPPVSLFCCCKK
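Test system: TRPML3-YFP stable HEK293 cells. Doses: single point at 3 µM. Incubation: dye loading 1 h 37 °C then 30 min ambient, 125 s read. Signal: Fluo-8 calcium dye fluorescence, ex 470-495, em 515-575 nm. Measure: percent activation from peak-to-basal fluorescence ratio, scaled between DMSO and carbachol.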
zfTRPN1 agonist: agonists of zebrafish TRPN1 channel; activation, % at 3 µM; HEK293 zebrafish TRPN1-YFP, Fluo-8 calcium fluorescence; 100% = response to 87 µM carbachol; 220,000 tested, 0.18% active; AID 1424;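 active = activation above its plate's cutoff, the mean activation of test wells on that plate plus 3 SD, cut at about 19% in these data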;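 also: 0% = DMSO alone and 100% = 87 µM carbachol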
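Control set: carbachol 87 µM as high control, DMSO as low control; system: HEK293 stable line with zebrafish TRPN1-YFP; read-out: % activation versus carbachol response; detection: intracellular calcium fluorescence with Fluo-8; doses: single test compound dose, 3 µM nominal, 0.3% DMSO; schedule: dye 1 h 37 °C plus 30 min RT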
GPR7 antag: human neuropeptides B/W receptor 1 antagonism. inhibition, % at 4.4 µM. GPR7-expressing cells, fluorescence antagonist assay. 290,000 tested, 1.1% active. P48145. AID 1861; in the data active = inhibition above about 16%, passing the limit was not always enough;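 also: cells stimulated with the agonist NPW; 0% = agonist with vehicle and 100% = vehicle without agonist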
* marks the source's active call; other numbers are inactive results; x = no result given; ! = not confirmed by another sample. Hits are enriched below; roughly 2% of the tested compounds scored in any of these assays.

SMILES | CRFBP-R2 agonist | CRFBP-R2 block | TRPML3 ag | zfTRPN1 agonist | GPR7 antag
CN(C(=O)c1cccc(NC(=O)Cc2ccc(NC(=O)C3CCN(C(=O)C4CCCC4)CC3)cc2)c1)C1CC1 | 0 | -3 | x | x | x
CCCCC(Sc1nc(C)c(Cc2ccccc2)c(=O)[nH]1)C(=O)O (configuration not stated) | -1 | 2 | x | x | -7
COc1ccc(NC(=O)/C(Cl)=C(/Cl)S(=O)Cc2ccccc2)cn1 (configuration not stated) | 7 | -55 | 1 | 1 | 40*
O=C1NC(=S)S/C1=C\c1cc(Cl)cc(Cl)c1O | 83* | -57 | x | x | x
CC(=O)Nc1ccc(C)c([N+](=O)[O-])c1 | 0 | 3 | 1 | 0 | -5
Cc1noc(/C=C/N(C)C)c1S(=O)(=O)N1CCC(C(=O)Nc2ccc(Cl)cc2)CC1 | -1 | 90* | x | x | -2
CCCCN1C(=O)/C(=C/C=C2\SCCN2C)SC1=S | 81* | -111 | 6 | 10 | 1
O=C1NC(=Nc2ccccc2Cl)S/C1=C\c1cccc([N+](=O)[O-])c1 | -1 | 14 | x | x | -7
Nc1c(S(=O)(=O)c2ccccc2)c2nc3ccccc3nc2n1Cc1ccco1 | 65* | -77 | 3 | 2 | -8
COc1ccc(NC(=O)CS(=O)(=O)c2cn(CC(=O)N3CCCC3)c3ccccc23)c(OC)c1 | 0 | 1 | x | x | 0
CC(NC(=O)c1cc(S(=O)(=O)N2CCOCC2)ccc1F)c1ccc(-n2ccnc2)cc1 (configuration not stated) | 0 | -1 | x | x | x
Cc1ccc(C(=O)N(Cc2sccc2C)C2CCS(=O)(=O)C2)cc1 (configuration not stated) | -14 | 50* | x | x | -4
COc1ccc(N2CCN(C(=O)CCS(=O)(=O)c3ccc4c(c3)NC(=O)CO4)CC2)cc1 | -2 | 56* | x | x | -10
O=c1[nH]c(C(Cl)Cl)nc2sc3c(c12)CCN(Cc1ccccc1)C3 | 56* | 5 | 0 | 0 | -3
CN(CCc1ccccc1)C(=O)c1cccc(NC(=O)Cc2cccc(NC(=O)C3CCN(C(=O)C4CCCCC4)CC3)c2)c1 | 1 | 2 | x | x | x
Cc1ccc(S(=O)(=O)N2CCCC2CNC(=O)c2ccc3c(c2)OCO3)cc1 (configuration not stated) | -2 | -13 | x | x | x
Cc1c(C(=O)O)sc(S(=O)(=O)N2CCN(C(=O)Cc3ccc(F)cc3)CC2)c1C(=O)O | -1 | 52* | x | x | x
O=C(CCNC(=O)c1ccccc1Cl)NCc1cccnc1 | 0 | -9 | x | x | x
Cc1cc(Cl)ccc1NS(=O)(=O)c1c(C)[nH]c(=O)[nH]c1=O | -1 | 6 | x | x | -10
Cc1c(C(=O)NCCc2ccccc2)oc2ccccc12 | -1 | 50 | x | x | -19
COc1cccc(CN2CCN(c3cccc(C(F)(F)F)c3)CC2)c1OC | 1 | 54* | -1 | -1 | -11
O=C(Nc1ncc(Cc2ccc(SC(F)F)cc2)s1)c1ccc(OC(F)F)cc1 | 68* | -110 | 0 | 1 | 8
COC(=O)CSC1=NS(=O)(=O)c2ccccc21 | -10 | 92* | 0 | -1 | -13
OCCNc1c2ccccc2nc2c(F)c(F)c(F)c(F)c12 | 69* | -113 | 1 | 2 | 4
COc1cccc(Oc2ccc(OC)cc2C(=O)O)c1 | 4 | 74* | 1 | -1 | 3
SMILES | CRFBP-R2 agonist | CRFBP-R2 block | TRPML3 ag | zfTRPN1 agonist | GPR7 antag
CC(C)c1ccc(OCc2nnc(SCC(=O)N3CCCCC3)o2)cc1 | -1 | -9 | x | x | -29
c1cc2nncn2nc1N1CCCC1 | 1 | -18 | 0 | 0 | -1
CCOC(=O)C1CCCN(S(=O)(=O)Cc2ccc(Cl)cc2)C1 (configuration not stated) | 0 | 7 | x | x | -7
O=C(O)c1ccc(N2CCCCCC2)c(N2C(=O)c3ccccc3C2=O)c1 | -2 | -3 | 1 | 0 | -7
O=C1C=CC(=O)N1c1ccccc1N1C(=O)C=CC1=O | 4 | 97* | x | x | x
O=C(COC(=O)c1ccc(S(=O)(=O)N2CCCCCC2)cc1)NCc1ccc(Cl)cc1 | 2 | 5 | x | x | x
N#Cc1ccsc1NC(=O)c1ccc(Cl)c([N+](=O)[O-])c1 | 67* | 72* | 19* | 30* | 20*
Cc1ccc2oc(=O)c(/C=C(\O)c3ccccc3)nc2c1 | 71* | -25 | 1 | 1 | -21
O=c1c2ccccc2sc2ccc(NCCCN3CCOCC3)cc12 | 102* | -100 | x | x | x
CCCN1C(=O)/C(=C/c2ccc(N3CCOCC3)cc2)NC1=S | 171* | -247 | 12* | 24* | 1
Cc1ccc(C(=O)NC(=S)NNC(=O)c2cccc([N+](=O)[O-])c2)cc1 | 79* | 21 | x | x | -1
COC(=O)c1ccccc1NC(=O)Cn1cnc([N+](=O)[O-])c1 | -1 | 4 | x | x | -11
Cc1ccc(CNC(=O)CCC(=O)c2cccs2)cc1 | 1 | 59* | 0 | -1 | -9
CC(C)(C)N(Cc1ccccc1)C(=O)CSc1ncn[nH]1 | -4 | 11 | x | x | -1
Cc1ccc(OCCOC(=O)Cn2nc(C)c([N+](=O)[O-])c2C)cc1 | 3 | 54* | 0 | 0 | 18
O=[N+]([O-])c1cccc(-c2cn3nc(-c4ccccc4)c(-c4ccccc4)nc3n2)c1 | 14 | -14 | 1 | 1 | -13
CCN(CC)C1Oc2cc3c(cc2C(c2cccc(OC)c2O)C1C)OCO3 (configuration not stated) | 0 | 120* | x | x | x
COc1ccc2c(c1)[C@H]1[C@H](CO2)[C@H](c2ccccc2)[C@]2(C)C(=O)N(CC3CCCO3)CC(=O)N12 (some centres not stated) | -1 | -1 | x | x | x
Cc1ccc(C(=O)C2=C(O)C(=O)N(CC3CCCO3)C2c2ccccc2F)o1 (configuration not stated) | 0 | 7 | x | x | -2
COP(=O)(OC)c1nc(-c2ccc([N+](=O)[O-])cc2)oc1N1CCCCC1 | 54* | -44 | x | x | -5
Cn1c(C(=O)NCCc2ccccc2)cc(=O)n(C)c1=O | 2 | 71* | 0 | 4 | -9
O=C(CN1CCOCC1)Nc1c(C(=O)C2CC2)oc2ccccc12 | -1 | 4 | 0 | -1 | -6
Cc1ccc2cccc(Oc3ncnc4scc(-c5ccccc5)c34)c2n1 | 0 | 66* | 0 | 0 | -3
COc1cc(OC)c(OC)cc1/C=C1/Cc2ccccc2C1=O | 51* | -23 | x | x | -9
COc1ccc(/C=C/C(=O)NCc2cccnc2)cc1 | 0 | 0 | 1 | 1 | -1
